# Results taken from ChEMBL document CHEMBL4818993, “Installation of an aryl boronic acid function into the external section of N-aryl-oxazolidinones: Synthesis and antimicrobial evaluation” (2021).
# Tests used:
# [1] = system: Enterococcus faecalis; test: Antibacterial activity against vancomycin resistant Enterococcus faecalis 51575 assessed as inhibition of bacterial growth measured after 24 hrs; format: functional
# [2] = system: Enterococcus faecium; test: Antibacterial activity against Enterococcus faecium 35667 assessed as inhibition of bacterial growth measured after 24 hrs; format: functional
# [3] = system: Enterococcus faecium; test: Antibacterial activity against vancomycin resistant Enterococcus faecium 700221 assessed as inhibition of bacterial growth measured after 24 hrs; format: functional
# [4] = system: Staphylococcus aureus; test: Antibacterial activity against Staphylococcus aureus 29213 assessed as inhibition of bacterial growth measured after 24 hrs; format: functional
# [5] = system: Staphylococcus aureus; test: Antibacterial activity against Methicillin resistant Staphylococcus aureus 43300 assessed as inhibition of bacterial growth measured after 24 hrs; format: functional
# [6] = Efflux ratio of MIC for Escherichia coli 25922 to MIC for Escherichia coli JW5503; format: functional
# In short: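 Ratio of the MIC against wild-type E. coli ATCC 25922 to the MIC against the tolC deletion mutant JW5503. Both MICs were read after 24 h, n = 3. Not determined when the MIC was >50 μM for both strains.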
# [7] = system: Enterococcus faecalis; test: Antibacterial activity against Enterococcus faecalis 29212 assessed as inhibition of bacterial growth measured after 24 hrs; conditions: Enterococcus faecalis, 29212, 24 h
# [8] = system: Escherichia coli; test: Antibacterial activity against Escherichia coli JW5503 delta tolC mutant assessed as inhibition of bacterial growth measured after 24 hrs; conditions: JW5503, 24 h
SMILES,MIC [1] [µM],MIC [2] [µM],MIC [3] [µM],MIC [4] [µM],MIC [5] [µM],Ratio [6],MIC [7] [µM],MIC [8] [µM]
CC(=O)NC[C@H]1CN(c2ccc(-c3ccc(COC(=O)c4ccc(B(O)O)cc4)cc3)c(F)c2)C(=O)O1,0.39,0.78,0.39,0.78,0.78,> 16,0.78,3.13
CC(=O)NC[C@H]1CN(c2ccc(-c3cccc(CO)c3)c(F)c2)C(=O)O1,3.13,1.56,1.56,3.13,1.56,> 16,1.56,3.13
O=C(O)c1cn(C2CC2)c2cc(N3CCNCC3)c(F)cc2c1=O [CIPROFLOXACIN],3,,,1.5,,,,
CC(=O)NC[C@H]1CN(c2ccc(-c3ccc(CNC(=O)c4cccc(B(O)O)c4)cc3)c(F)c2)C(=O)O1,0.39,0.78,0.78,0.78,0.78,> 64,0.39,0.78
CC(=O)NC[C@H]1CN(c2ccc(-c3cccc(COC(=O)c4ccc(B(O)O)cc4)c3)c(F)c2)C(=O)O1,0.39,0.78,0.78,0.78,0.78,> 16,0.78,3.13
CC(=O)NCC1CN(c2ccc(-c3ccc(COC(=O)c4ccc(B(O)O)c(Cl)c4)cc3)c(F)c2)C(=O)O1 (stereo not drawn),1.56,1.56,1.56,1.56,1.56,> 2,1.56,25
CC(=O)NCC1CN(c2ccc(-c3ccc(COC(=O)c4ccc(B(O)O)cc4)cc3)c(F)c2)C(=O)O1 (stereo not drawn),1.56,3.23,1.56,3.13,1.56,> 8,3.13,6.25
CC(=O)NC[C@H]1CN(c2ccc(-c3ccc(OC(=O)c4ccc(B(O)O)cc4)cc3)c(F)c2)C(=O)O1,> 50,> 50,> 50,> 50,> 50,,> 50,> 50
CC(=O)NC[C@H]1CN(c2ccc(-c3ccc(CNC(=O)c4ccc(B(O)O)cc4)cc3)c(F)c2)C(=O)O1,0.39,0.39,0.39,0.78,0.78,> 64,0.39,0.78
CC(=O)NCC1CN(c2ccc(-c3ccc(COC(=O)c4ccc(B(O)O)c(F)c4)cc3)c(F)c2)C(=O)O1 (stereo not drawn),0.78,1.56,1.56,1.56,1.56,> 4,1.56,12.5
CC(=O)NCC1CN(c2ccc(-c3ccc(COC(=O)c4ccccc4)cc3)c(F)c2)C(=O)O1 (stereo not drawn),3.13,6.25,3.13,3.13,3.13,,3.13,> 50
CC(=O)NC[C@H]1CN(c2ccc(N3CCOCC3)c(F)c2)C(=O)O1 [LINEZOLID],6.25,12.5,6.25,6.25,6.25,> 1,6.25,75
CC(=O)NC[C@H]1CN(c2ccc(-c3ccc(CN)cc3)c(F)c2)C(=O)O1,1.56,0.78,1.56,3.13,3.13,> 8,1.56,6.25
CC(=O)NC[C@H]1CN(c2ccc(-c3ccc(CO)cc3)c(F)c2)C(=O)O1,0.78,0.78,0.78,1.56,0.78,> 32,0.78,1.56
CC(=O)NCC1CN(c2ccc(-c3ccc(COC(=O)c4ccc(B(O)O)cc4F)cc3)c(F)c2)C(=O)O1 (stereo not drawn),1.56,1.56,1.56,1.56,1.56,> 2,1.56,25
O=C(O)c1ccc(B(O)O)cc1,> 50,> 50,> 50,> 50,> 50,,> 50,> 50
CC(=O)NC[C@H]1CN(c2ccc(-c3ccc(O)cc3)c(F)c2)C(=O)O1,0.39,0.78,0.39,0.78,0.78,> 32,0.39,1.56
CC(=O)NC[C@H]1CN(c2ccc(-c3ccc(COC(=O)c4cccc(B(O)O)c4)cc3)c(F)c2)C(=O)O1,0.78,> 50,> 50,1.56,0.78,> 16,> 50,3.13
CC(=O)NCC1CN(c2ccc(-c3ccc(COC(=O)c4ccc(B(O)O)cc4Cl)cc3)c(F)c2)C(=O)O1 (stereo not drawn),3.13,3.13,3.13,3.13,3.13,> 2,3.13,25
